Measured values reported in ChEMBL document CHEMBL1124597, “Quinones. 4. Novel eicosanoid antagonists: synthesis and pharmacological evaluation” (J Med Chem, 1989).

Assays:
Type in all cases: functional
Oryctolagus cuniculus [1] = species: Oryctolagus cuniculus; test: In vitro percent inhibition against U-44,069 (10e-7 M) induced contraction of rabbit aorta at 10e-5 M concentration.
Method in brief: (§1)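 Rabbit aortic strips (2-3 mm × 3 cm) in Krebs-Henseleit, 37 °C, 95% O2/5% CO2, 2 g resting tension, isometric recording. Drugs (final 10⁻⁵ to 10⁻⁸ M, 0.01% DMSO) added 10 min before U-44069 (2-6 nM, about 50% of the 30 mM KCl contraction). Percent inhibition, or concentration reducing contraction by 50%; duplicate means.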

Oryctolagus cuniculus [2] = species: Oryctolagus cuniculus; test: In vitro percent inhibition against U-44,069 (10e-7 M) induced contraction of rabbit aorta at 10e-6 M concentration; method in brief: as §1
Oryctolagus cuniculus [3] = species: Oryctolagus cuniculus; test: In vitro concentration that reduced U-44069-induced contraction of the rabbit aorta by 50%; method in brief: as §1
Oryctolagus cuniculus [4] = species: Oryctolagus cuniculus; test: In vitro percent inhibition against U-44,069 (10e-7 M) induced contraction of rabbit aorta at 10e-7 M concentration; method in brief: as §1

Row | IC50 (Oryctolagus cuniculus [3]) | SMILES | Inhibition (Oryctolagus cuniculus [1]) | Inhibition (Oryctolagus cuniculus [2]) | Inhibition (Oryctolagus cuniculus [4])
1 | – | CC1=C(C)C(=O)C(C(CCCCCc2nnn[nH]2)c2ccccc2)=C(C)C1=O (centres undefined) | 2% | – | –
2 | – | CC1=C(C)C(=O)C(C(CCCCCCCCC(=O)O)c2ccccc2)=C(C)C1=O (centres undefined) | 41% | – | –
3 | – | CC1=C(C)C(=O)C(C(CCCC#CC(=O)O)c2ccccc2)=C(C)C1=O (centres undefined) | 72% | – | –
4 | – | CC1=C(C)C(=O)C(C(CCCCCC(=O)NCC(=O)O)c2ccccc2)=C(C)C1=O (centres undefined) | 0% | – | –
5 | 1900 nM | CC1=C(C)C(=O)C(C(CCCCCC(=O)O)c2cccc(F)c2)=C(C)C1=O (centres undefined) | 100% | 31% | –
6 | 1000 nM | CC1=C(C)C(=O)C(C(CCCCCC(=O)O)c2ccc(C)cc2)=C(C)C1=O (centres undefined) | 100% | 50% | –
7 | – | CC1=C(C)C(=O)C(C(CCC(=O)NCC(=O)O)c2ccccc2)=C(C)C1=O (centres undefined) | 0% | – | –
8 | – | CC1=C(C)C(=O)C(C(CCCCCC(=O)O)c2cccc(C(F)(F)F)c2)=C(C)C1=O (centres undefined) | 64% | – | –
9 | – | CC1=C(C)C(=O)C(C(CCC(=O)O)c2ccccc2)=C(C)C1=O (centres undefined) | 0% | – | –
10 | – | CC1=C(C)C(=O)C(C(C)CCCCCC(=O)O)=C(C)C1=O (centres undefined) | 0% | – | –
11 | – | CC1=C(C(CCCCCC(=O)O)c2ccc(F)cc2)C(=O)c2ccccc2C1=O (centres undefined) | 100% | 100% | 78%
12 | – | CC1=C(C)C(=O)C(C(CCOc2cccc(C(=O)O)c2)c2ccccc2)=C(C)C1=O (centres undefined) | 2% | – | –
13 | 240 nM | CC1=C(C(CCCCCC(=O)O)c2ccccc2)C(=O)c2ccccc2C1=O (centres undefined) | 100% | 99% | 20%
14 | 3200 nM | CC1=C(C)C(=O)C(C(CCCCCC(=O)O)c2ccccc2C)=C(C)C1=O (centres undefined) | 99% | 0% | –
15 | – | COc1ccccc1C(CCCCCC(=O)O)C1=C(C)C(=O)C(C)=C(C)C1=O (centres undefined) | 0% | – | –
16 | – | CC1=C(C)C(=O)C(C(CCCCC(C)(C)C(=O)O)c2ccccc2)=C(C)C1=O (centres undefined) | 12% | – | –
17 | – | CC1=C(C)C(=O)C(C(CCCCCC(N)=O)c2ccccc2)=C(C)C1=O (centres undefined) | 6% | – | –
18 | 3000 nM | COc1ccc(C(CCCCCC(=O)O)C2=C(C)C(=O)C(C)=C(C)C2=O)cc1 (centres undefined) | 100% | 3% | –
19 | 1400 nM | COC(=O)CCCCCC(C1=C(C)C(=O)C(C)=C(C)C1=O)c1ccccc1 (centres undefined) | 95% | 36% | –
